Data on 6 sequences can be found in article PMC12410913 (Small (Weinheim an Der Bergstrasse, Germany), 2025).

“Also recorded” adds a separate entry of the source.

In one series the test system is S. aureus ATCC 29 737. Kind of series: Field-emission SEM of nanonet morphology. Type of series: cell-based. To be noted: 40 µM peptide (100 µM E-E13 ASYM), 2 h, MHB, 37 °C. An outline of the steps: (§1)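 Mid‑log bacteria were diluted in MHB to OD600 0.07, then given test peptide and shaken at 120 rpm. They were pelleted at 6000 g for 6 min, PBS‑washed three times, and fixed overnight at 4 °C in 2.5% glutaraldehyde. Cells were adhered to poly‑L‑lysine coverslips, post‑fixed with 1% OsO4 for 30 min, ethanol‑dehydrated and gold‑coated. Imaging was at 15 000×, with ≥3 fields per sample. Coverage and extensiveness were scored high/moderate/low.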

For the next series, the system named is E. coli ATCC 25 922. Kind of series: Field-emission SEM of nanonet morphology. Type of series: cell-based. The following applies: 40 µM peptide (100 µM E-E13 ASYM), 2 h, MHB, 37 °C. An outline of the steps:
as §1

A further series in a line: BODIPY-Cadaverine. Type of series: binding, E. coli O111:B4 (LPS), S. aureus (LTA). To be noted: LPS/LTA-BC complexes in 1× PBS pH 7.4, 37 °C, 30 minutes. In short, it runs like this:
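LPS (E. coli O111:B4) or LTA (S. aureus) at 50 µg mL−1 was premixed with 5 µM BODIPY‑cadaverine in 1× PBS pH 7.4 for 30 min at room temperature in the dark. The premix was added 1:1 to two‑fold serial peptide dilutions in PBS, with polymyxin B as control, and shaken at 120 rpm. Fluorescence was read at ex 580/em 620 nm. Occupancy factor and % BC displaced came from sample fluorescence scaled between highest and lowest signals.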

Series [1] in a line: K114 fluorescence fibrillation assay with LPS or LTA. Type of series: physicochemical, E. coli O111:B4 (LPS), S. aureus (LTA). The following applies: 20 µM peptide, 37 °C. In short, it runs like this:
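A 10 mM DMSO stock of K114 was diluted to 250 µM in water and mixed at once with test peptide plus LPS (E. coli O111:B4) or LTA (S. aureus), with shaking at 120 rpm. K114 fluorescence (ex 360/em 550 nm) was read at 0.5, 1 and 2 h. Results were given as % increase in signal, with a non‑fibrillating control peptide as baseline. Three repeats, mean ± SE.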

Series [2] in a line: K114 fluorescence fibrillation assay in PBS alone. To be noted: 20 µM peptide, 1× PBS pH 7.4, 37 °C, 30 minutes. The series is classed as physicochemical. An outline of the steps:
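K114 was dissolved in DMSO at 10 mM and diluted to 250 µM in water. It was mixed at once with test peptide in 1× PBS pH 7.4 without LPS or LTA and shaken at 120 rpm. Fluorescence was read at ex 360/em 550 nm at 0.5, 1.0 and 2.0 h. Fibrillation was judged by signal above a non‑fibrillating control peptide.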

Turning to EVRIKLTAKIEVR [E‐E13 ^ASYM], the “Nanonet morphology (surface coverage, extensiveness) on S. aureus” value (shortened to “Nanonet morphology … on S. aureus”) with S. aureus ATCC 29 737 was “minimal membrane contact and low surface coverage”. The “Nanonet morphology (surface coverage, extensiveness) on E. coli” value (“Nanonet morphology … on E. coli” for short) with E. coli ATCC 25 922 was “minimal membrane contact and low surface coverage”. Further, the “Binding to bacterial PAMPs (BC displaced from LPS or LTA)” value in the series “BODIPY-Cadaverine” was “significantly reduced binding to bacterial PAMPs”.
Turning to KFRFKLTAKFRFK [diF‐F13], in the series on S. aureus ATCC 29 737, the “Nanonet morphology … on S. aureus” value is “formed nanonets similar to F‐F15 and BTT1‐3A”. In addition, the “Nanonet morphology … on E. coli” value in the series with E. coli ATCC 25 922 is reported as “tighter interweaving of nanofibers on the surface of E. coli”.
As for KFRVKLTAKVRFK [F‐F13], in the series with S. aureus ATCC 29 737, the “Nanonet morphology … on S. aureus” value is reported as “slightly increased surface coverage on S. aureus but with less extensive nanonets”. In addition, the “Fibrillation (K114 fluorescence signal) in response to LPS” value in series [1] (5 µg mL−1 LPS) was “lower fibrillation in response to LPS”. Besides, the “Fibrillation (K114 fluorescence signal) upon LTA binding” value in series [1] (5 µg mL−1 LTA) is reported as “higher in fibrillation upon LTA binding”. Moreover, in the series with E. coli ATCC 25 922, the “Nanonet morphology … on E. coli” value was “loosely trap E. coli with moderate surface coverage”.
In the case of KLKLKLTAKLKLK [btt1‐3A13], the “Nanonet morphology … on S. aureus” value in the series on S. aureus ATCC 29 737 is listed as “random aggregated structures”. For the same sequence, in the series on E. coli ATCC 25 922, the “Nanonet morphology … on E. coli” value was “less extensive nanonets with low surface coverage”.
LKFRFKLTAKFRFKL [diF‐F15]: the “Fibrillation (K114 fluorescence) in PBS alone” value in series [2] is recorded as “spontaneously fibrillated in PBS; also recorded: significantly increased the K114 fluorescence signal, even in PBS alone”.
With LKFRVKLTAKVRFKL [F‐F15], the “Nanonet morphology … on S. aureus” value in the series on S. aureus ATCC 29 737 was “extensive nanonets with moderate surface coverage”. The “Nanonet morphology … on E. coli” value with E. coli ATCC 25 922 was “extensive nanonets with moderate surface coverage”.
